Rows were chosen to be rich in hits. Some 2.2% of all compounds tested hit in one or more screens of this group.
dFosB act – enhances mouse delta FosB homodimer DNA binding; P13346; purified delta FosB, TAMRA-CDK5 oligo fluorescence polarization; percent of positive-control signal above neutral wells; activation, % at 25 µM; 0.99% of 340,000 active; AID 493131;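 active means mean activation above about 17%, with every replicate also reaching it, limit read from the data, passing the limit was not always enough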
CAL PDZ FP-1 – inhibitors of human CAL PDZ peptide binding; 0.92% of 300,000 active; Q9HD26; purified CAL PDZ, TMR-peptide fluorescence polarization, 1 h; AID 602252; inhibition, % at 24.9 µM;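 active means mean inhibition of at least 30% with at least half of replicates also reaching 30%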;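 further: 0% = DMSO neutral control and 100% = excess unlabeled competitor peptide PRC23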
CDK5 inh – blocks human CDK5/p35 kinase activity; 0.01% of 330,000 active; Recombinant CDK5/p35, ADP-Glo luminescence, 60 min; Q00535+Q15078; AID 488839; inhibition, % at 10 µM;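 active means highest replicate inhibition of at least 50% and at least 75% of replicates reaching 50%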;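 further: plate controls were DMSO neutral control for no effect and GW8510 at 10 µM for full effect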
Rtt109 Vps75 – blocks Candida albicans Rtt109/Vps75 acetyltransferase activity; purified Rtt109/Vps75, ThioGlo CoA-SH fluorescence, 4 h; inhibition, % at 34.9 µM; 0.16% of 330,000 active; AID 540336;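 active means inhibition of at least 50% in every replicate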
Target sequence (Q5AAJ8 whole entry, looked up): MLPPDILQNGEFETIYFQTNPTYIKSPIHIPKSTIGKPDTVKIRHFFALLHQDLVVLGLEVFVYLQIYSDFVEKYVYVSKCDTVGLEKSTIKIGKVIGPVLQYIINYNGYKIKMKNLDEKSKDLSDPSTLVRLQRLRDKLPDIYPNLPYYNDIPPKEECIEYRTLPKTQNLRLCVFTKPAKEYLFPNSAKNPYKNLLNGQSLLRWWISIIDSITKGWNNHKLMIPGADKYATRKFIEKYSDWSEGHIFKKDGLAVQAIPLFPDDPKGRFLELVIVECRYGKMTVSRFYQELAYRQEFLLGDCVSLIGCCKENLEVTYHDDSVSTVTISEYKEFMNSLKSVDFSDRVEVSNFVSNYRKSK
CAL PDZ FP-2 – human CAL PDZ-peptide interaction inhibition. purified CAL PDZ, TMR-peptide fluorescence polarization, 1 h. Q9HD26. AID 504414. 0.02% of 330,000 active. inhibition, % at 20 µM;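 active means highest replicate inhibition of at least 40%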;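 further: plate controls were DMSO neutral control wells for no effect and unlabeled competitor peptide control wells for full effect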
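System: tagged CAL PDZ domain. Schedule: 1 h room-temperature incubation prior to read. Signal: fluorescence polarization (mP). Measure: percent inhibition from loss of millipolarization.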
DYRK1A inh – inhibitors of rat Dyrk1A kinase; Q63470; ADP-Glo luminescence, NFATc1 peptide; inhibition, % at 12.5 µM; 0.43% of 310,000 active; in the data active means inhibition above about 50%;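 further: plate controls were vehicle with enzyme for no effect and no enzyme for full effect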
Starred values were filed as active, the others as inactive; . = no result given.

SMILES	dFosB act	CAL PDZ FP-1	CDK5 inh	Rtt109 Vps75	CAL PDZ FP-2	DYRK1A inh
CC(C)(C)C(=O)Nc1cccc2[nH]ncc12	-2.4	-1.7	1.3	-8.2	0.0	.
CCOC(=O)c1ccc(N=C2C(=S)N(c3ccc(C(=O)OCC)cc3)C(=N)N2/N=C/c2ccccc2)cc1	-4.7	-2.2	-0.8	63.7*	-3.8	-6.9
CN1CCN(C(=O)/C(=C/c2cn(S(=O)(=O)N(C)C)c3ccccc23)NC(=O)c2ccccc2)CC1	-10.9	-2.1	.	-3.7	-2.9	.
COc1ccc(OC)c(NC(=O)c2cc(-c3cc(C)cc(C)c3O)n[nH]2)c1	12.0	9.1	1.6	-3.5	-0.2	-5.6
O=C(COC(=O)c1ccc[nH]c1=O)NCC1CCCO1 (stereo not given)	1.0	56.5*	0.3	-1.9	0.2	-3.9
Cc1ccccc1NC(=O)NCCN1C(=O)C2C3C=CC(C3)C2C1=O (stereo not given)	-2.3	.	-1.4	5.6	-0.8	.
CCCCN(CC)CCCNC(=O)c1ccc2c(c1)N(CC)C(=O)c1ccccc1S2(=O)=O	-5.9	1.6	1.1	2.4	-1.8	0.2
Cc1ccc2nc(NC(=O)COC(=O)c3ccncc3)sc2c1	-9.2	62.2*	-0.6	0.8	32.9	5.3
N#C/C(=C\c1ccccc1)C(=O)N(c1ccccn1)C1CCCCC1	1.1	-1.2	0.5	-2.1	0.3	3.6
CCCSc1nnc(NC(=O)Nc2ccccc2OC)s1	-14.5	-4.5	0.8	4.8	-1.5	.
CC(C)Cn1c(=O)c(C(=O)Nc2ccccc2S(N)(=O)=O)c(O)c2ccccc21	0.8	-0.7	-1.2	-6.8	-0.2	5.2
CCSc1ccc(C(=O)Nc2cccc(C)n2)cc1[N+](=O)[O-]	7.4	-2.7	2.1	6.9	0.8	-4.7
C#CCOCCOCCOCCNc1nc(N2CCN(C(=O)[C@H](CCCN=C(N)N)n3cc(C(N)[C@@H](C)CC)nn3)CC2)nc(N2CCN(C(=O)[C@H](CCCCN)n3cc([C@@H](N)CC(N)=O)nn3)CC2)n1 (stereo not given in full)	12.9	0.0	2.6	80.3*	0.3	4.6
COc1cc([N+](=O)[O-])cc2cc(C(=O)N3CCCC3)c(=O)oc12	-6.1	-3.6	-3.1	-4.0	-0.2	-2.2
O=C(COC(=O)c1cc(=O)[nH]c2ccccc12)NCc1ccccc1	-0.7	-3.5	0.7	-1.8	-1.8	0.7
CN1CCC(OC(=O)COc2ccc(F)cc2)CC1	4.0	47.3*	-0.3	0.3	11.2	-4.2
Cc1cc(C)c(S(=O)(=O)NCC23C=CC(O2)C2C(=O)N(c4ccccc4)C(=O)C23)c(C)c1 (stereo not given)	0.1	42.8*	2.1	-1.2	-0.2	-0.5
Cc1cn(C2CC(O)C(CO)O2)c(=O)n(Cc2ccccc2)c1=O (stereo not given)	1.1	-0.4	0.3	-0.3	0.4	-2.2
OCCn1c(SCCOc2ccccc2F)nc2ccccc21	3.4	-3.0	0.3	2.4	-2.2	3.8
Cc1cccc(N2C(S)=C(C#N)C(=O)NC2c2cccs2)c1 (stereo not given)	-2.0	4.7	1.5	121.0*	0.7	-5.4
CCCCN(CC)CCCNC(=O)c1cn(C)c(=O)c2c1c1ccccc1n2C	-2.0	36.8*	1.5	-0.6	.	7.4
Cc1ccc(CNS(=O)(=O)c2ccc(C(F)(F)F)cc2)n1C	-5.3	57.9*	0.5	-9.9	0.6	.
O=C(NC1CCCC1)c1ccc(CS(=O)(=O)c2ccc(Cl)cc2)o1	-7.4	69.5*	-0.6	-1.0	-1.7	1.9
CC(OC(=O)c1ccc(Cl)c([N+](=O)[O-])c1)C(=O)N1CCN(Cc2ccccc2)CC1 (stereo not given)	-10.8	146.9*	0.2	3.0	-0.3	.
Cc1nc2c(C)cccn2c1/C(O)=C1\C(=O)C(=O)N(CCN(C)C)C1c1ccccc1 (stereo not given)	-4.6	5.4	1.1	-24.6	-1.6	-3.3
CC(=O)Nc1ccc(S(=O)(=O)NCCc2c[nH]c3ccc(C)cc23)cc1	-12.7	30.5*	0.6	-2.0	-1.6	-4.1
COc1cc(-c2cc(C(=O)Nc3cc(S(=O)(=O)N4CCOCC4)ccc3O)c3ccccc3n2)cc(OC)c1OC	2.8	-3.2	0.8	0.2	-0.8	-1.1
COc1ccccc1CNC(=O)CN1C(=O)c2ccc([N+](=O)[O-])cc2C1=O	-0.3	-3.1	0.9	-0.3	-2.2	-7.8
CN1/C(=C\C=C(C#N)C#N)C(C)(C)c2ccccc21	113.0*	-3.9	-0.1	10.2	-1.1	-3.5
N#Cc1cccc(NC(=O)COC(=O)c2ccccc2Sc2ccccc2C#N)c1	-11.8	6.3	-0.6	-10.1	-5.5	-3.8

Bioassay records (PubChem BioAssay)
